Measured values pooled from the literature.
Each line is one published result; the experiments were not run side by side.

| Compound | test | system | setting | kinetic solubility |
| --- | --- | --- | --- | --- |
| COC(=O)CN(CC(=O)N[C@@H](Cc1c[nH]cn1)C(=O)OC)Cc1ccccc1 |  | PBS | 24 h, pH 7.4 | 191 µM |
| CCC(=O)Nc1cc(Nc2cc(NC3CC3)n3ncc(C#N)c3n2)ccc1N1CCC[C@@H](NC)C1 | shake flask | PBS | 24 h, pH 7.4, 22 °C | 65 µg/mL |
| Cc1cc(Nc2ccc(C(F)(F)F)cc2)c2ccccc2n1 |  | simulated gastric fluid | pH 2, acidic | > 330 µM |
| O=C(O)CN(CCCc1ccccc1)CC(=O)N[C@H](CO)Cc1c[nH]cn1 |  | PBS | 24 h, pH 7.4 | 180 µM |
| O=C(/C=C/c1cccnc1)NCCCCC1CCN(C(=O)c2ccccc2)CC1 |  | PBS | 90 min, pH 7.4 | 225 µM |
| Cc1cc(Nc2ccc(S(F)(F)(F)(F)F)cc2)n2ccnc2n1 |  | PBS | pH 6.5 | 8.9 µM |
| CCn1cc(-c2cc(Cn3ccnc3)cc3c2OCCN([C@H](c2cc(OC)ccn2)C2CC2)C3=O)c(C(F)(F)F)n1 |  | PBS | 1 h, pH 7.4 | 74 µM |
| CN[C@H]1CCN(c2ccc(Nc3cc(NC4CC4)n4ncc(C#N)c4n3)cc2NC(C)=O)C1 | shake flask | PBS | 24 h, pH 7.4, 22 °C | 49 µg/mL |
| O=C1CCC(N2C(=O)c3cccc(NCCCCNC(=O)c4cccc(C#Cc5cc(NC(=O)Nc6ccnc(Cl)c6)ccn5)c4)c3C2=O)C(=O)N1 (stereo not drawn) |  | PBS | 24 h, pH 7.4 | < 1.56 µM |
| CC(=O)Nc1cc(Nc2cc(NC3CC3)n3ncc(C#N)c3n2)ccc1N(C)C1COC1 | shake flask | PBS | 24 h, pH 7.4, 22 °C | 0.9 µg/mL |
| CCCCOC(=O)NS(=O)(=O)c1sc(CC(C)C)cc1-c1ccc2c(c1)CN(C(C)=O)CC2 |  | aqueous buffer | pH 7.4, 37 °C | 31 µM |
| CC(=O)Nc1cc(Nc2cc(NC3CC3)n3ncc(C#N)c3n2)ccc1N1CCC[C@H](O)C1 | shake flask | PBS | 24 h, pH 7.4, 22 °C | 37 µg/mL |
| COC(=O)[C@H](Cc1c[nH]cn1)NC(=O)CN(CCCc1ccccc1)CC(=O)O |  | PBS | 24 h, pH 7.4 | 199 µM |
| CCCCOC(=O)NS(=O)(=O)c1sc(CC(C)C)cc1-c1ccc2c(c1)CN(C(C)=O)C2 |  | aqueous buffer | pH 7.4, 37 °C | 30 µM |
| COc1ccn2c(Nc3ccccc3F)c(-c3ccncn3)nc2c1 |  | aqueous buffer | 24 h | 163 µM |
| CNC(=O)[C@H](Cc1c[nH]cn1)NC(=O)CN(CCCc1ccccc1)CC(=O)OC |  | PBS | 24 h, pH 7.4 | 179 µM |
| CC[C@H](NC(=O)[C@H](CS(=O)(=O)CC1CC1)N[C@@H](c1ccc(F)cc1)C(F)(F)F)C(=O)C(=O)NC1CC1 |  | PBS | pH 7.4 | 223 µM |
| CN[C@@H]1CCCN(c2ccc(Nc3cc(NC4CC4)n4ncc(C#N)c4n3)cc2NC(C)=O)C1 | shake flask | PBS | 24 h, pH 7.4, 22 °C | 52 µg/mL |
| COC(=O)[C@H](Cc1c[nH]cn1)NC(=O)CN(CC(=O)O)Cc1ccccc1 |  | PBS | 24 h, pH 7.4 | 154 µM |
| CC(=O)Nc1cc(Nc2cc(NC3CC3)n3ncc(C#N)c3n2)ccc1N1CCNCC1 | shake flask | PBS | 24 h, pH 7.4, 22 °C | 52 µg/mL |
| CCOC(=O)NS(=O)(=O)c1sc(CC(C)C)cc1-c1ccc2c(c1)CN(C)C(=O)C2 |  | aqueous buffer | pH 7.4, 37 °C | 61 µM |
